The results in this text go back to PubChem BioAssay AID492951 (Molecular Libraries Program, Specialized Chemistry Center, …, 2010).

A number with no mark means an inactive call. Active and inactive are the calls of the source.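 How the source made its calls: active means inhibition above 10%; inactive means the rest.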

Chain of Hexokinase-4 (Homo sapiens) (P35557 whole entry, looked up): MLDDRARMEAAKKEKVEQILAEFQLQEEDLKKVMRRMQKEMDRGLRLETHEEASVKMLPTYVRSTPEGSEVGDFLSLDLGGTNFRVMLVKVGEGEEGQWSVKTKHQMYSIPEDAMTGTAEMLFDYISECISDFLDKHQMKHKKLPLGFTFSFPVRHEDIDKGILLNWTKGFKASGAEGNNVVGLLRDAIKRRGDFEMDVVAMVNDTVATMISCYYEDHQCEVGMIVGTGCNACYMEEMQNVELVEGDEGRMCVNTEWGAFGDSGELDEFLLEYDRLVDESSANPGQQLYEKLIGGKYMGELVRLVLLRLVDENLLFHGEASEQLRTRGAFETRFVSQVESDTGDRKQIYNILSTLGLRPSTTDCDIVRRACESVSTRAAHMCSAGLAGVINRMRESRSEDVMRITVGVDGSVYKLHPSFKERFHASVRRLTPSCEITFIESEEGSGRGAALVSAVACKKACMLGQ

For the assay, the target named is Hexokinase-4 (Homo sapiens) (UniProt P35557). Description: hGlck enzyme activity off-target inhibitors – biochemical, recombinant hGlck, counter-screen for TbHK1 inhibitor project (AID 492951). The conditions noted are these: G6PDH-coupled NADH absorbance 340 nm, at 10 µM; hits give high values. A digest of the protocol:
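Material: Recombinant human glucokinase, G6PDH-coupled | Medium: TEA buffer pH 7.9 with 3.3 mM MgCl2, 0.75 mM NAD+ | Also added: 20 mM glucose as reaction starter, plus 1 mM ATP | Compound dosing: One dose, 10 µM final | Schedule: 10 min preincubation at room temperature | Measured by: A340 of NADH | Repeats: Three replicates per compound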
(In general: The purpose of a counterscreen is to sort out artefacts and off-target activity.)
A word on the inhibition: it is the relative decrease from the control value, in per cent. `O=C(Nc1cc(Cl)ccc1C(=O)O)c1ccc(-c2cccs2)cc1`: the inhibition was 30.3% (active).
For the compound `COc1ccc(Nc2cc(Cl)ccc2C(=O)O)cc1`, the result was inactive.
`O=c1c2ccc([N+](=O)[O-])cc2sn1-c1ccccc1`: the inhibition is 1.5%.
For the compound `CCc1ccc(C(=O)Nc2cc(Br)ccc2C(=O)O)cc1`, the outcome was inactive.
Regarding `O=c1c2ccccc2sn1-c1cccc(F)c1`, the inhibition is 28.2% (active).
Regarding `O=c1c2cccnc2sn1-c1ccccc1`, the inhibition was 91.5% (active).
Regarding `O=C(Nc1cc(Cl)ccc1C(=O)O)c1ccc(Cl)cc1`, the outcome was inactive.
Consider `COc1ccc(C(=O)Nc2cc(C(F)(F)F)ccc2C(=O)O)cc1`, for which the inhibition is 10.5% (active).
Take `CC(C)(C)c1ccc(C(=O)Nc2cc(Br)ccc2C(=O)O)cc1`: the inhibition is 26.2% (active).
As to `O=C(O)c1ccc(Cl)cc1NC(=O)c1coc2ccccc12`, the outcome was inactive.
As for `COc1ccccc1NC(=O)Cn1sc2ccccc2c1=O`, the inhibition is 8.4%.
Regarding `O=C(Nc1cc(Cl)ccc1C(=O)O)c1ccoc1`, the outcome was inactive.
Turning to `COc1ccc2sn(-c3ccccc3)c(=O)c2c1`, the inhibition was 13.6% (active).
As to `CCOC(=O)Cn1sc2ccccc2c1=O`, the outcome was inactive.
In the case of `COc1ccc(C(=O)Nc2ccccc2C(=O)O)cc1`, the result was inactive.
`O=C(Nc1ccc([N+](=O)[O-])cc1Cl)c1cc(Cl)ccc1O`: the inhibition is 32.1% (active).
Turning to `Cc1cccc(C(=O)Nc2cc(Cl)ccc2C(=O)O)c1`, the result was inactive.
Regarding `COc1ccc(NC(=O)Nc2ccccc2C(=O)O)cc1`, the inhibition is 5.1%.
As to `O=C(Nc1cc(Cl)ccc1C(=O)O)c1ccncc1`, the outcome was inactive.
Regarding `COc1ccc(C(=O)NC(CC(=O)O)c2ccccc2)cc1` (stereo not drawn), the inhibition was 4%.
As to `O=C(CCn1sc2ccccc2c1=O)Nc1ccccc1`, the outcome was inactive.
In the case of `Cc1ccccc1-n1sc2cc(F)ccc2c1=O`, the result was inactive.
Take `O=C(NCc1ccccc1)n1sc2ccccc2c1=O`: the inhibition was 38.3% (active).
For the compound `COc1ccc(C(=O)NC(C(=O)O)c2ccccc2)cc1` (stereo not drawn), the result was inactive.
Turning to `O=c1c2cc(F)ccc2sn1-c1ccccc1`, the inhibition was 50.1% (active).
Take `N#Cc1ccc2sn(-c3ccccc3)c(=O)c2c1`: the inhibition is 4.3%.
Same read-out and setting: for `CN(C)c1ccc(NC(=O)Cn2sc3ccccc3c2=O)cc1` the value was 14.1% (active).
On to `O=C(Nc1cc(Cl)ccc1C(=O)O)c1ccc(OC(F)(F)F)cc1`, for which the inhibition was 13.1% (active).
Consider `O=C(Cn1sc2ccccc2c1=O)Nc1cccc(C(F)(F)F)c1`, for which the inhibition was 9.3%.
For the compound `O=c1c(O)c(-c2ccc(O)c(O)c2)oc2cc(O)cc(O)c12`, the inhibition is 68.9% (active).
Turning to `O=C(O)c1ccc(Cl)cc1NC(=O)C1CCOCC1`, the result was inactive.
Regarding `O=C(Nc1cc(Cl)ccc1C(=O)O)c1ccc2ccccc2c1`, the inhibition was 11.5% (active).
On to `Cc1ccc(-n2sc3ccccc3c2=O)cc1`, for which the inhibition is 26.1% (active).
In the case of `CC(=O)Nc1cc(Cl)ccc1C(=O)O`, the result was inactive.
With `COc1ccccc1-n1sc2ccccc2c1=O`, the inhibition was 55% (active).
For the compound `COc1ccc(C(=O)Nc2cc(Cl)ccc2C(=O)O)cn1`, the outcome was inactive.
In the case of `O=c1c2ccc(Br)cc2sn1-c1ccccc1`, the inhibition is 33.8% (active).
With `CC(=O)Nc1ccc2sn(-c3ccccc3)c(=O)c2c1`, the inhibition is 51.9% (active).
